Assays:
[1] = test system: Peptoniphilus asaccharolyticus; assay: In vitro antimicrobial activity against anaerobic bacteria peptococcus asaccharolyticus 1302; format: functional
Haemophilus influenzae [2] = assay: In vitro antimicrobial activity against aerobic bacteria Haemophilus influenzae 465; format: functional
Clostridium perfringens = assay: In vitro antimicrobial activity against anaerobic bacteria clostridium perfringens 81,; format: functional
Streptococcus pyogenes [3] = assay: In vivo effective dose against Streptococcus pyogenes C203 when administered orally; format: functional; conditions: po
[4] = test system: Staphylococcus epidermidis; assay: In vitro antimicrobial activity against aerobic bacteria Streptococcus epi 270; format: functional
Streptococcus viridans = assay: In vitro antimicrobial activity against aerobic bacteria Streptococcus viridans 9943; format: functional
Bacteroides fragilis [5] = assay: In vitro antimicrobial activity against anaerobic bacteria bacteroides fragilis 1877; format: functional
Streptococcus pneumoniae [6] = assay: In vitro antimicrobial activity against aerobic bacteria Streptococcus pneumoniae B1-438; format: functional, streptococcus pneum
[7] = test system: Fusobacterium necrophorum; assay: In vitro antimicrobial activity against anaerobic bacteria usobacterium necrophorum 6054A; format: functional
Staphylococcus aureus [8] = assay: In vitro antimicrobial activity against aerobic bacteria Staphylococcus aureus V135; format: functional
Streptococcus pyogenes [9] = assay: In vitro antimicrobial activity against Streptococcus pyogenes C203; format: functional
Haemophilus influenzae [10] = assay: In vitro antimicrobial activity against Haemophilus influenzae.; format: functional
Streptococcus [11] = assay: In vitro antimicrobial activity against aerobic bacteria Streptococcus D 9960; format: functional
Staphylococcus aureus [12] = assay: In vitro antimicrobial activity against aerobic bacteria Staphylococcus aureus X400; format: functional
Streptococcus [13] = assay: In vitro antimicrobial activity against aerobic bacteria Streptococcus G Kruder; format: functional; conditions: Streptococcus; read-out: MIC
Streptococcus pyogenes [14] = assay: Antimicrobial activity against Streptococcus pyogenes C203; format: functional
[15] = test system: Staphylococcus epidermidis; assay: In vitro antimicrobial activity against aerobic bacteria Streptococcus epi 222; format: functional
Staphylococcus aureus [16] = assay: In vitro antimicrobial activity against Staphylococcus aureus X1; format: functional
[17] = test system: Prevotella melaninogenica; assay: In vitro antimicrobial activity against anaerobic bacteria bacteroides melaninogenicus 1856,; format: functional
[18] = test system: Haemophilus parainfluenzae; assay: In vitro antimicrobial activity against aerobic bacteria Haemophilus parainfluenzae 9796; format: functional
Streptococcus [19] = assay: In vitro antimicrobial activity against aerobic bacteria Streptococcus B 5; format: functional
Clostridium septicum = assay: In vitro antimicrobial activity against anaerobic bacteria clostridium septicum 1128; format: functional
Phocaeicola vulgatus = assay: In vitro antimicrobial activity against anaerobic bacteria bacteroides vulgatus 1211; format: functional
[20] = test system: Staphylococcus epidermidis; assay: In vitro antimicrobial activity against Staphylococcus epidermidis EPI1; format: functional
Enterococcus faecium = assay: In vitro antimicrobial activity against Streptococcus faecium X66; format: functional, streptococcus fae-cium
[21] = test system: Peptostreptococcus anaerobius; assay: In vitro antimicrobial activity against anaerobic bacteria eubacterium peptostreptococcus anaerobius 1428,; format: functional
[22] = test system: Bacteroides thetaiotaomicron; assay: In vitro antimicrobial activity against anaerobic bacteria bacteroides thetaiotaomicron 1438; format: functional
Staphylococcus aureus [23] = assay: In vitro antimicrobial activity against aerobic bacteria Staphylococcus aureus 513E; format: functional
Fusobacterium = assay: In vitro antimicrobial activity against anaerobic bacteria fusobacterium symbiosum 1470; format: functional
[24] = In vitro antimicrobial activity against anaerobic bacteria peptostreptococcus intermedius 1264; format: functional
Staphylococcus aureus [25] = assay: In vitro antimicrobial activity against aerobic bacteria Staphylococcus aureus V140,; format: functional
Streptococcus [26] = assay: In vitro antimicrobial activity against aerobic bacteria Streptococcus D 2041; format: functional
Streptococcus pyogenes [27] = assay: In vivo effective dose against Streptococcus pyogenes C203 when administered sc; format: functional
Bacteroides fragilis [28] = assay: In vitro antimicrobial activity against anaerobic bacteria bacteroides fragilis 1936B,; format: functional
Streptococcus pneumoniae [29] = assay: In vitro antimicrobial activity against Streptococcus pneumoniae; format: functional
Collinsella aerofaciens = assay: In vitro antimicrobial activity against anaerobic bacteria eubacterium aerofaciens 1235; format: functional
Bacteroides fragilis [30] = assay: In vitro antimicrobial activity against anaerobic bacteria bacteroides fragilis 111; format: functional
Streptococcus sanguinis = assay: In vitro antimicrobial activity against aerobic bacteria Streptococcus sanguis MX132; format: functional
Streptococcus [31] = assay: In vitro antimicrobial activity against aerobic bacteria Streptococcus B 8; format: functional
Staphylococcus aureus [32] = assay: In vitro antimicrobial activity against aerobic bacteria Staphylococcus aureus V41; format: functional
Streptococcus [33] = assay: In vitro antimicrobial activity against aerobic bacteria Streptococcus C 24; format: functional
Chlamydia trachomatis = assay: In vitro antimicrobial activity against chlamydia trachomatis.; format: functional
Anaerococcus prevotii = assay: In vitro antimicrobial activity against anaerobic bacteria peptococcus prevoti 1281; format: functional
Haemophilus influenzae [34] = assay: In vitro antimicrobial activity against aerobic bacteria Haemophilus influenzae 76; format: functional
Cutibacterium acnes = assay: In vitro antimicrobial activity against anaerobic bacteria propionibacterium acnes 79; format: functional
Eikenella corrodens = assay: In vitro antimicrobial activity against anaerobic bacteria bacteroides corrodens 1874; format: functional
Streptococcus [35] = assay: In vitro antimicrobial activity against aerobic bacteria Streptococcus D 8043; format: functional
Clostridioides difficile = assay: In vitro antimicrobial activity against anaerobic bacteria Clostridium difficile 2994; format: functional
[36] = test system: Prevotella melaninogenica; assay: In vitro antimicrobial activity against anaerobic bacteria bacteroides melaninogenicus 2736; format: functional
Haemophilus influenzae [37] = assay: In vitro antimicrobial activity against aerobic bacteria Haemophilus influenzae MX366,; format: functional
Streptococcus [38] = assay: In vitro antimicrobial activity against aerobic bacteria Streptococcus D 2041
Streptococcus [39] = assay: In vitro antimicrobial activity against aerobic bacteria Streptococcus D 8043
Streptococcus pneumoniae [40] = assay: In vivo effective dose against experimental infections in mice Streptococcus pneumoniae park when administered orally; format: functional; conditions: po
Streptococcus pneumoniae [41] = assay: In vivo effective dose against experimental infections in mice Streptococcus pneumoniae park when administered sc; format: functional
Staphylococcus aureus [42] = assay: In vivo effective dose against experimental infections in mice Staphylococcus aureus X1 when administered sc; format: functional
[43] = test system: Peptostreptococcus anaerobius; assay: In vitro antimicrobial activity against anaerobic bacteria peptostreptococcus anaerobius 1428,; format: functional
Streptococcus [44] = assay: In vitro antimicrobial activity against aerobic bacteria Streptococcus G Kruder
Staphylococcus aureus [45] = assay: In vivo effective dose against experimental infections in mice Staphylococcus aureus X1 when administered orally; format: functional; conditions: po
Streptococcus [46] = assay: In vitro antimicrobial activity against aerobic bacteria Streptococcus C 24
Streptococcus pyogenes [47] = assay: Activity against Streptococcus pyogenes C203 when administered orally; format: functional; conditions: po
Procedure, shortened: (§1)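 Mouse protection test: infected mice were dosed twice, at 1 and 5 h postinfection, either subcutaneously or orally. […] The result is expressed as ED50 in mg/kg × 2.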

Streptococcus [48] = assay: In vitro antimicrobial activity against aerobic bacteria Streptococcus D 9960
Streptococcus [49] = assay: In vitro antimicrobial activity against aerobic bacteria Streptococcus B 8
Streptococcus pyogenes [50] = assay: Activity against Streptococcus pyogenes C203 when administered sc; format: functional; procedure, shortened: as §1
Streptococcus pyogenes [51] = assay: In vivo pyogenes C203 when administered sc; format: functional
Streptococcus pyogenes [52] = assay: In vivo activity against experimental infections in rodent caused by Streptococcus pyogenes C203 when administered orally; format: functional; conditions: po

CC[C@H]1OC(=O)C[C@@H](O)[C@H](C)[C@@H](O[C@@H]2O[C@H](C)[C@@H](O[C@H]3C[C@@](C)(O)[C@@H](O)[C@H](C)O3)[C@H](N(C)C)[C@H]2O)[C@@H](CC=O)C[C@@H](C)C(=O)/C=C/C(C)=C/[C@@H]1CO
1 µg/mL: MIC (Streptococcus [11]) | MIC (Staphylococcus aureus [16]) | MIC [20] | MIC (Enterococcus faecium) | MIC (Staphylococcus aureus [23]) | MIC (Staphylococcus aureus [32]) | MIC (Chlamydia trachomatis) | MIC (Clostridioides difficile)
2 µg/mL: MIC (Staphylococcus aureus [8]) | MIC (Staphylococcus aureus [12]) | MIC (Phocaeicola vulgatus) | MIC [22] | MIC (Staphylococcus aureus [25]) | MIC (Bacteroides fragilis [28]) | MIC (Bacteroides fragilis [30]) | MIC (Eikenella corrodens) | MIC [36] | MIC (Haemophilus influenzae [37])
< 0.03 µg/mL: MIC [1]
8 µg/mL: MIC (Haemophilus influenzae [2]) | MIC [18] | MIC (Anaerococcus prevotii)
82 mg/kg: ED50 (Streptococcus pyogenes [3])
0.25 µg/mL: MIC (Streptococcus pyogenes [9]) | MIC (Streptococcus [13]) | MIC (Streptococcus pyogenes [14]) | MIC [15] | MIC [24] | MIC (Streptococcus sanguinis) | MIC (Streptococcus [31]) | MIC (Streptococcus [33]) | MIC (Cutibacterium acnes)
0.12 µg/mL: MIC [7] | MIC (Collinsella aerofaciens)
> 128 µg/mL: MIC [4] | MIC (Streptococcus viridans)
1.9 mg/kg: ED50 (Streptococcus pyogenes [27])
0.5 µg/mL: MIC (Clostridium perfringens) | MIC [17] | MIC (Streptococcus [19]) | MIC (Clostridium septicum) | MIC (Fusobacterium) | MIC (Streptococcus [26]) | MIC (Streptococcus pneumoniae [29]) | MIC (Streptococcus [35])
4 µg/mL: MIC (Bacteroides fragilis [5]) | MIC (Haemophilus influenzae [10]) | MIC [21] | MIC (Haemophilus influenzae [34])
128 µg/mL: MIC (Streptococcus pneumoniae [6])

CC[C@H]1OC(=O)C[C@@H](O)[C@H](C)[C@@H](O[C@@H]2O[C@H](C)[C@@H](O)[C@H](N(C)C)[C@H]2O)[C@@H](CC=O)C[C@@H](C)C(=O)/C=C/C(C)=C/[C@@H]1CO[C@@H]1O[C@H](C)[C@@H](O)[C@@H](OC)[C@H]1OC
2 µg/mL: MIC (Clostridium septicum) | MIC [22] | MIC (Fusobacterium) | MIC (Cutibacterium acnes)
8 µg/mL: MIC [1] | MIC (Bacteroides fragilis [5]) | MIC [17] | MIC [18] | MIC (Phocaeicola vulgatus) | MIC (Bacteroides fragilis [28]) | MIC (Bacteroides fragilis [30]) | MIC (Haemophilus influenzae [34]) | MIC (Eikenella corrodens)
16 µg/mL: MIC (Haemophilus influenzae [2]) | MIC [24] | MIC [36]
> 128 µg/mL: MIC [4] | MIC (Streptococcus viridans) | MIC (Streptococcus pneumoniae [6])
32 µg/mL: MIC (Haemophilus influenzae [37])
4 µg/mL: MIC [43] | MIC (Haemophilus influenzae [10]) | MIC (Enterococcus faecium) | MIC (Anaerococcus prevotii)
0.12 µg/mL: MIC (Collinsella aerofaciens)
> 10 mg/kg: ED50 (Streptococcus pneumoniae [41])
1 µg/mL: MIC [7] | MIC (Staphylococcus aureus [8]) | MIC (Staphylococcus aureus [12]) | MIC (Staphylococcus aureus [23]) | MIC (Streptococcus [48]) | MIC (Staphylococcus aureus [25]) | MIC (Staphylococcus aureus [32])
84 mg/kg: ED50 (Streptococcus pyogenes [52])
0.8 mg/kg: ED50 (Streptococcus pyogenes [47])
0.25 µg/mL: MIC (Clostridium perfringens) | MIC (Streptococcus pyogenes [9]) | MIC (Streptococcus [44]) | MIC [15] | MIC (Streptococcus pneumoniae [29]) | MIC (Clostridioides difficile)
> 100 mg/kg: ED50 (Streptococcus pneumoniae [40]) | ED50 (Staphylococcus aureus [45])
0.5 µg/mL: MIC (Streptococcus [38]) | MIC (Streptococcus [39]) | MIC (Staphylococcus aureus [16]) | MIC (Streptococcus [19]) | MIC (Streptococcus [46]) | MIC [20] | MIC (Streptococcus [49]) | MIC (Streptococcus sanguinis) | MIC (Chlamydia trachomatis)
1.4 mg/kg: ED50 (Streptococcus pyogenes [51])
3.9 mg/kg: ED50 (Staphylococcus aureus [42])
0.25 mg/kg: ED50 (Streptococcus pyogenes [50])
